Test results from ChEMBL document CHEMBL1150767, “4-N-, 4-S-, and 4-O-chloroquine analogues: influence of side chain length and quinolyl nitrogen pKa on activity vs chloroquine resistant malaria” (J Med Chem, 2008).

Key:
[1] = tested on: Plasmodium falciparum; experiment: Selectivity for chloroquine-resistant Plasmodium falciparum FCB over chloroquine-sensitive Plasmodium falciparum GCO3 as IC50 ratio by SYBR green assay; format: functional
[2] = tested on: Plasmodium falciparum; experiment: Selectivity for chloroquine-resistant Plasmodium falciparum Dd2 over chloroquine-sensitive Plasmodium falciparum HB3 as IC50 ratio by SYBR green assay; format: functional
[3] = tested on: Plasmodium falciparum; experiment: Antimalarial activity against chloroquine-resistant Plasmodium falciparum Dd2 after 72 hrs by SYBR green assay; format: functional, organism-based; conditions: Dd2, 72 h
Method in brief: (§1)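 Sorbitol-synchronized P. falciparum cultures (>95% rings) at 0.5% parasitemia, 1% hematocrit final, exposed to drug dilutions in complete medium 72 h at 37°C; SYBR Green I added, 1 h at 37°C, fluorescence read at 530 nm (490 nm excitation). Each dilution in triplicate; IC50 averaged over at least two separate assays.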

[4] = tested on: Plasmodium falciparum; experiment: Antimalarial activity against chloroquine-resistant Plasmodium falciparum FCB after 72 hrs by SYBR green assay; format: functional, organism-based; method in brief: as §1
[5] = tested on: Plasmodium falciparum; experiment: Antimalarial activity against chloroquine-sensitive Plasmodium falciparum GCO3 after 72 hrs by SYBR green assay; format: functional, organism-based; conditions: GCO3, 72 h; method in brief: as §1
[6] = tested on: Plasmodium falciparum; experiment: Antimalarial activity against chloroquine-sensitive Plasmodium falciparum HB3 after 72 hrs by SYBR green assay; format: functional, organism-based; conditions: HB3, 72 h; method in brief: as §1
[7] = tested on: Plasmodium falciparum; experiment: Drug accumulation in digestive vacuole of chloroquine-sensitive Plasmodium falciparum assessed as vacuolar accumulation ratio at pH 5.6; format: ADME, organism-based
Method in brief: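 Calculated, not measured: Henderson–Hasselbach equation with cytosolic pH 7.4 and digestive vacuole pH 5.6 (CQS), using experimental pKa values.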

[8] = Inhibition of haemozoin formation at pH 5.6 after 18 hrs; format: functional
Method in brief: (§2)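 Cell-free β-hematin formation in 1 mL containing lecithin (2 μg/ml final), hematin (100 μM final), 0.1 M HCl, propionate buffer at stated pH, and drug (0-1000 μM). Triplicates shaken at 37°C for 18 h. Pellets washed with pH 9.0 bicarbonate to remove uncrystallized heme, dried, dissolved in 0.1 M NaOH, and quantified by absorbance at 402 nm against a heme calibration curve.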

[9] = Binding affinity to mu dimeric heme in aqueous solution at pH 7.5
Method in brief: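 Hemin first converted to μ-oxo dimer in mild alkaline solution, then titrated to pH 7.5 with Hepes buffer. Heme titrated with increasing drug (0 – 50 μM); absorbance at 402 nm recorded after each addition. Solvent-only titration served as control. Ka derived from ΔAbs402 plots by Scatchard analysis.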

[10] = tested on: Plasmodium falciparum; experiment: Drug accumulation in digestive vacuole of chloroquine-resistant Plasmodium falciparum assessed as vacuolar accumulation ratio at pH 5.2; format: ADME, organism-based
Method in brief: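 Calculated with the Henderson–Hasselbach equation from compound pKa values, taking cytosolic pH 7.4 and DV pH 5.2 for CQR parasites. Experimental pKa came from titrating 10 mM drug in water with 0.1 M NaOH at room temperature, using second-derivative inflection points, three determinations averaged.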

[11] = Inhibition of haemozoin formation at pH 5.2 after 18 hrs; format: functional; method in brief: as §2
[12] = tested on: Plasmodium falciparum; experiment: Selectivity for chloroquine-resistant Plasmodium falciparum K1 over chloroquine-sensitive Plasmodium falciparum NF54 as IC50 ratio by [3H]hypoxanthine uptake; format: functional
[13] = tested on: Plasmodium falciparum; experiment: Selectivity for chloroquine-resistant Plasmodium falciparum Indochina I over chloroquine-sensitive Plasmodium falciparum Haiti 135 as IC50 ratio by [3H]hypoxanthine uptake; format: functional
[14] = tested on: Plasmodium falciparum; experiment: Antimalarial activity against chloroquine-sensitive Plasmodium falciparum NF54 by [3H]hypoxanthine uptake; format: functional, organism-based
[15] = tested on: Plasmodium falciparum; experiment: Antimalarial activity against chloroquine-resistant Plasmodium falciparum K1 by [3H]hypoxanthine uptake; format: functional, organism-based

SMILES | Ratio IC50 [1] | Ratio IC50 [2] | IC50 [3] [µM] | IC50 [4] [µM] | IC50 [5] [µM] | IC50 [6] [µM] | Activity [7] | IC50 [8] [µM] | Ka [9] | logKA [9] | Activity [10] | IC50 [11] [µM] | Ratio IC50 [12] | Ratio IC50 [13] | IC50 [14] [µM] | IC50 [15] [µM]
CCN(CC)CC(CN(CC)CC)Oc1ccnc2cc(Cl)ccc12 | 1.7 | 0.866 | 1.29 | 3.83 | 2.25 | 1.49 | – | – | – | – | – | – | – | – | – | –
CCN(CC)CCCCSc1ccnc2cc(Cl)ccc12 | 0.622 | 0.601 | 4.44 | 3.5 | 5.63 | 7.39 | 64 | 155 | 8.22 ×10⁴ /M | 4.9 | 170 | 216 | – | – | – | –
CCN(CC)CCCNc1ccnc2cc(Cl)ccc12 | 4.14 | 4.33 | 0.026 | 0.029 | 0.007 | – | – | – | – | – | – | – | 3.33 | 1.2 | 0.018 | 0.06
CCN(CC)CCOc1ccnc2cc(Cl)ccc12 | 0.96 | 0.788 | 4.57 | 5.08 | 5.29 | 5.8 | – | – | – | – | – | – | – | – | – | –
CCN(CC)CCSc1ccnc2cc(Cl)ccc12 | 1.04 | 0.577 | 5.5 | 6.02 | 5.74 | 9.53 | – | – | – | – | – | – | – | – | – | –
CCN(CC)CCCCCCSc1ccnc2cc(Cl)ccc12 | 0.742 | 0.683 | 4.11 | 3.3 | 4.45 | 6.02 | – | – | – | – | – | – | – | – | – | –
CCN(CC)CCCSc1ccnc2cc(Cl)ccc12 | 0.465 | 0.475 | 2.66 | 1.61 | 3.46 | 5.6 | – | – | – | – | – | – | – | – | – | –
CCNCCCCNc1ccnc2cc(Cl)ccc12 | 32.8 | 36.1 | 0.649 | 0.854 | 0.026 | 0.018 | – | – | – | – | – | – | – | – | – | –
CCN(CC)CCCCC(CCCCN(CC)CC)Oc1ccnc2cc(Cl)ccc12 | 13.4 | 4.31 | 0.316 | 0.604 | 0.045 | 0.073 | – | – | – | – | – | – | – | – | – | –
CCNCCCNc1ccnc2cc(Cl)ccc12 | 4.25 | 16.4 | 0.115 | 0.085 | 0.02 | 0.007 | – | – | – | – | – | – | 24.3 | – | 0.015 | 0.365
CCN(CC)CCCOc1ccnc2cc(Cl)ccc12 | 0.996 | 0.549 | 2.8 | 2.33 | 2.34 | 5.1 | – | – | – | – | – | – | – | – | – | –
CCN(CC)CCCCCOc1ccnc2cc(Cl)ccc12 | 0.624 | 0.54 | 1.01 | 0.93 | 1.49 | 1.87 | – | – | – | – | – | – | – | – | – | –
CCN(CC)CCCC(C)Nc1ccnc2cc(Cl)ccc12 (stereo unspecified) [CHLOROQUINE] | – | – | – | – | – | – | 3700 | 16 | – | – | 23000 | 35 | – | – | – | –
CCNCCNc1ccnc2cc(Cl)ccc12 | 7.42 | 6.75 | 0.081 | 0.089 | 0.012 | 0.012 | – | – | – | – | – | – | 1.25 | – | 0.021 | 0.133
CCN(CC)CCCCNc1ccnc2cc(Cl)ccc12 | 3.69 | 16.6 | 0.199 | 0.181 | 0.049 | 0.012 | 3700 | 12 | 1.65 ×10⁵ /M | 5.2 | 23000 | 24 | – | 10.2 | – | –
CCN(CC)CCCCCNc1ccnc2cc(Cl)ccc12 | 7.17 | 12.3 | 0.357 | 0.509 | 0.066 | 0.029 | – | – | – | – | – | – | – | 9.67 | – | –
CCNCCCCCCNc1ccnc2cc(Cl)ccc12 | 10 | 31.3 | 0.982 | 0.987 | 0.052 | 0.019 | – | – | – | – | – | – | – | – | – | –
CCN(CC)CCCCCCOc1ccnc2cc(Cl)ccc12 | 0.524 | 1.36 | 4.16 | 1.19 | 2.27 | 3.06 | – | – | – | – | – | – | – | – | – | –
CCN(CC)CCCCCCNc1ccnc2cc(Cl)ccc12 | 6.38 | 0.876 | 0.085 | 0.102 | 0.016 | 0.097 | – | – | – | – | – | – | – | 11.2 | – | –
CCN(CC)CCNc1ccnc2cc(Cl)ccc12 | 2.3 | 2 | 0.026 | 0.03 | 0.013 | 0.013 | – | – | – | – | – | – | 2.33 | 0.714 | 0.021 | –
CCN(CC)CCCCOc1ccnc2cc(Cl)ccc12 | 0.663 | 0.404 | 1.18 | 1.1 | 1.66 | 2.92 | 67 | > 1000 | 8.82 ×10⁴ /M | 5 | 190 | > 1000 | – | – | – | –
CCN(CC)CCCCCSc1ccnc2cc(Cl)ccc12 | 0.506 | 0.464 | 1.08 | 0.814 | 1.61 | 2.33 | – | – | – | – | – | – | – | – | – | –
CCNCCCCCNc1ccnc2cc(Cl)ccc12 | 20.5 | 37.4 | 0.786 | 1.27 | 0.062 | 0.021 | – | – | – | – | – | – | – | – | – | –
CCN(CC)CCCC(CCCN(CC)CC)Oc1ccnc2cc(Cl)ccc12 | 4.75 | 4.35 | 0.409 | 0.352 | 0.074 | 0.094 | 5000 | 687 | 3.47 ×10⁴ /M | 4.5 | 79000 | 199 | – | – | – | –
